Measured values published in ChEMBL document CHEMBL4130442, “Design, synthesis and structure-activity relationship studies of a focused library of pyrimidine moiety with anti-proliferative and anti-metastasis activities in triple negative breast cancer” (Eur J Med Chem, 2017).

Assays:
[1] = target: T1, Platelet-derived growth factor receptor beta (Homo sapiens, UniProt P09619); assay: Inhibition of PDGFRbeta in human MDA-MB-231 cells assessed as ULK Ser555 phosphorylation level at 5 uM incubated for 24 hrs by Western blot relative to untreated control; assay type: cell-based
How it was run: (§1)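 Cells were treated 24 h at several concentrations. Pooled adherent and floating cells were lysed in Hepes 50 mM pH 7.4 / 1% Triton X-100 buffer with vanadate, NaF, EDTA, PMSF, aprotinin and leupeptin. Equal protein was run on 10-15% SDS-PAGE and blotted to PVDF. PDGFR-β-AKT-ULK1 pathway phospho-proteins were probed and detected by ECL, with β-actin as loading control.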

[2] = target: T1, Platelet-derived growth factor receptor beta; assay: Inhibition of PDGFRbeta in human MDA-MB-231 cells assessed as ULK Ser555 phosphorylation level at 10 uM incubated for 24 hrs by Western blot relative to untreated control; assay type: cell-based; how it was run: as §1
MDA-MB-231 [3] = assay: Effect on total mTOR protein level in human MDA-MB-231 cells at 5 uM incubated for 24 hrs by Western blot relative to untreated control; assay type: ADME, cell-based; conditions: mda-mb-231, 24 h
How it was run: (§2)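 MDA-MB-231 cells were exposed for 24 h. Adherent and floating cells were pooled and lysed for 1 h at 4 °C in 50 mM Hepes pH 7.4 with 1% Triton X-100, orthovanadate, NaF, EDTA, PMSF, aprotinin and leupeptin. After 12,000 rpm clearing, equal protein was run on 10-15% SDS-PAGE and blotted to PVDF. Detection used HRP-ECL, with β-actin as loading control and densitometric quantification.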

MDA-MB-231 [4] = assay: Induction of autophagy in human MDA-MB-231 cells assessed as change in Beclin-1 protein level at 2.5 uM incubated for 24 hrs in absence of PDGFRbeta siRNA by Western blot method relative to untreated control; assay type: functional; how it was run: as §2
[5] = target: T1, Platelet-derived growth factor receptor beta; assay: Inhibition of PDGFRbeta in human MDA-MB-231 cells assessed as PDGFRbeta Tyr740 phosphorylation level at 2.5 uM incubated for 24 hrs in presence of control siRNA by Western blot relative to untreated control; assay type: cell-based
How it was run: (§3)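 Cells were transfected with control or PDGFR-β siRNA, then treated with 2.5 μM compound for 24 h. PDGFR-β-AKT-ULK1 pathway phospho-proteins were assessed by western blot: lysis in Hepes pH 7.4 / Triton buffer, 10-15% SDS-PAGE, PVDF, ECL detection, β-actin as loading control.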

[6] = target: T1, Platelet-derived growth factor receptor beta; assay: Inhibition of PDGFRbeta in human MDA-MB-231 cells assessed as mTOR Ser2448 phosphorylation level at 2.5 uM incubated for 24 hrs in presence of control siRNA by Western blot relative to untreated control; assay type: cell-based; how it was run: as §3
[7] = target: T1, Platelet-derived growth factor receptor beta; assay: Inhibition of PDGFRbeta in human MDA-MB-231 cells assessed as mTOR Ser2448 phosphorylation level at 2.5 uM incubated for 24 hrs in absence of PDGFRbeta siRNA by Western blot relative to untreated control; assay type: cell-based; how it was run: as §3
[8] = target: T1, Platelet-derived growth factor receptor beta; assay: Inhibition of PDGFRbeta in human MDA-MB-231 cells assessed as ULK Ser317 phosphorylation level at 2.5 uM incubated for 24 hrs in absence of PDGFRbeta siRNA by Western blot relative to untreated control; assay type: cell-based; how it was run: as §3
MDA-MB-231 [9] = assay: Effect on total c-Raf protein level in human MDA-MB-231 cells at 5 uM incubated for 24 hrs in presence of PDGFRbeta siRNA by Western blot relative to untreated control; assay type: cell-based; conditions: mda-mb-231, 24 h
MDA-MB-231 [10] = assay: Effect on total c-Raf protein level in human MDA-MB-231 cells at 10 uM incubated for 24 hrs in presence of PDGFRbeta siRNA by Western blot relative to untreated control; assay type: cell-based; conditions: mda-mb-231, 24 h
[11] = target: T1, Platelet-derived growth factor receptor beta; assay: Inhibition of PDGFRbeta in human MDA-MB-231 cells assessed as C-Raf Ser259 phosphorylation level at 2.5 uM incubated for 24 hrs in presence of PDGFRbeta siRNA by Western blot relative to untreated control; assay type: cell-based
[12] = target: T1, Platelet-derived growth factor receptor beta; assay: Inhibition of PDGFRbeta in human MDA-MB-231 cells assessed as C-Raf Ser259 phosphorylation level at 10 uM incubated for 24 hrs in presence of PDGFRbeta siRNA by Western blot relative to untreated control; assay type: cell-based
[13] = target: T2, Dual specificity mitogen-activated protein kinase kinase; MEK1/2 (Homo sapiens) (UniProt P36507+Q02750); assay: Inhibition of MEK1/2 in human MDA-MB-231 cells assessed as MEK1/2 Ser217/221 phosphorylation level at 2.5 uM incubated for 24 hrs in presence of PDGFRbeta siRNA by Western blot relative to untreated control; assay type: cell-based
[14] = target: T2, Dual specificity mitogen-activated protein kinase kinase; MEK1/2 (Homo sapiens); assay: Inhibition of MEK1/2 in human MDA-MB-231 cells assessed as MEK1/2 Ser217/221 phosphorylation level at 5 uM incubated for 24 hrs in presence of PDGFRbeta siRNA by Western blot relative to untreated control; assay type: cell-based
[15] = target: T3, Mitogen-activated protein kinase; ERK1/ERK2 (Homo sapiens) (UniProt P27361+P28482); assay: Inhibition of ERK1/2 in human MDA-MB-231 cells assessed as ERK1/2 Thr202/Tyr204 phosphorylation level at 2.5 uM incubated for 24 hrs in presence of PDGFRbeta siRNA by Western blot relative to untreated control; assay type: cell-based
[16] = target: T3, Mitogen-activated protein kinase; ERK1/ERK2 (Homo sapiens); assay: Inhibition of ERK1/2 in human MDA-MB-231 cells assessed as ERK1/2 Thr202/Tyr204 phosphorylation level at 10 uM incubated for 24 hrs in presence of PDGFRbeta siRNA by Western blot relative to untreated control; assay type: cell-based
MDA-MB-231 [17] = assay: Effect on total Ras protein level in human MDA-MB-231 cells at 10 uM incubated for 24 hrs by Western blot relative to untreated control; conditions: mda-mb-231, 24 h

T1 sequence (P09619 whole entry): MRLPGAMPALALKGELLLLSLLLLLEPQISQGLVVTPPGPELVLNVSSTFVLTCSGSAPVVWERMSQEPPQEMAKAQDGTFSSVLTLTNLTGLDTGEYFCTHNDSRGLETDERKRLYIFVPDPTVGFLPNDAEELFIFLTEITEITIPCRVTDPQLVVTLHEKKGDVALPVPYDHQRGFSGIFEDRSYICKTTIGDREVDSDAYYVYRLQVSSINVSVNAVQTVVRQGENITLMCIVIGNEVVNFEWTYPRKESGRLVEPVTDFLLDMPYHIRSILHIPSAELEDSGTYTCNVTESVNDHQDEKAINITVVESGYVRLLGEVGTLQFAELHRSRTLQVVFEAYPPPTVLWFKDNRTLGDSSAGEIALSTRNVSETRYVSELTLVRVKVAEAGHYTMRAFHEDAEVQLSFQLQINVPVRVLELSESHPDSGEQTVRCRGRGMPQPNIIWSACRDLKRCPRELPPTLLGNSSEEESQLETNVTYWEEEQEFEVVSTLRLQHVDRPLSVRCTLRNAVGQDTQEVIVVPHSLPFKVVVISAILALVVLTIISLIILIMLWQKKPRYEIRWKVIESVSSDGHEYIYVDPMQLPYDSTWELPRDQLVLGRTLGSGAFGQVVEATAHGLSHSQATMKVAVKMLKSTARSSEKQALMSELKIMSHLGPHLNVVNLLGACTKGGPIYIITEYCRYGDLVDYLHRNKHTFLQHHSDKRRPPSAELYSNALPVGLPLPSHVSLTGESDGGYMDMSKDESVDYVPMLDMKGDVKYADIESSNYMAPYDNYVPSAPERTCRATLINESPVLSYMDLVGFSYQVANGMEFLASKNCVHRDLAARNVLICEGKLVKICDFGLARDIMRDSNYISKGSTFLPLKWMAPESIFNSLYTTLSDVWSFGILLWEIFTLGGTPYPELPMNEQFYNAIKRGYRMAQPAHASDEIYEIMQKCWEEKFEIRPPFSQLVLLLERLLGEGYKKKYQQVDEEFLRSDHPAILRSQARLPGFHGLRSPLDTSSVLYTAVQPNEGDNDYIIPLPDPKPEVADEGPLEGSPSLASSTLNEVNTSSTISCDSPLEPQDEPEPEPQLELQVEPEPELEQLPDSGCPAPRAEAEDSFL
T2 sequence (P36507 whole entry, looked up): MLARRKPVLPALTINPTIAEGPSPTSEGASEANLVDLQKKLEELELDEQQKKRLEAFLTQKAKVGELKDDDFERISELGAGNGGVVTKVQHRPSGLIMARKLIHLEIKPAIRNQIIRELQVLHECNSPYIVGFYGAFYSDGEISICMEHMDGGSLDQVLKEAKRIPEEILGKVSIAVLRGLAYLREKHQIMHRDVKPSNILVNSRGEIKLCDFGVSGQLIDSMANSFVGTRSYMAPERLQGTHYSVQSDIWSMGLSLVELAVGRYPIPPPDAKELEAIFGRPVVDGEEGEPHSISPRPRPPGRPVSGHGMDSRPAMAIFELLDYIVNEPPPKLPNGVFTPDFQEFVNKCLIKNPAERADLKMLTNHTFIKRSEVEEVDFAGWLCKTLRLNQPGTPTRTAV
T2 sequence (Q02750 whole entry, looked up): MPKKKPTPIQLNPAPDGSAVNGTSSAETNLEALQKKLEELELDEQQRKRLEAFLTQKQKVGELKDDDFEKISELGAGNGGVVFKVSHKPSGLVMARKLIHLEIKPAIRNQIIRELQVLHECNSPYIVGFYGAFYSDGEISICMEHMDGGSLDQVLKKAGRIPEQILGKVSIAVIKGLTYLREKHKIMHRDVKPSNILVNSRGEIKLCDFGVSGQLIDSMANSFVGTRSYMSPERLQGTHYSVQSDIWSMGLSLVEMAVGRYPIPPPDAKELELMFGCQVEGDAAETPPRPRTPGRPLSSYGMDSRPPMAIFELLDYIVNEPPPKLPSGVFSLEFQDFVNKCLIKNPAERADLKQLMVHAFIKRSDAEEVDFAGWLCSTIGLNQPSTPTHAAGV
T3 sequence (P27361 whole entry, looked up): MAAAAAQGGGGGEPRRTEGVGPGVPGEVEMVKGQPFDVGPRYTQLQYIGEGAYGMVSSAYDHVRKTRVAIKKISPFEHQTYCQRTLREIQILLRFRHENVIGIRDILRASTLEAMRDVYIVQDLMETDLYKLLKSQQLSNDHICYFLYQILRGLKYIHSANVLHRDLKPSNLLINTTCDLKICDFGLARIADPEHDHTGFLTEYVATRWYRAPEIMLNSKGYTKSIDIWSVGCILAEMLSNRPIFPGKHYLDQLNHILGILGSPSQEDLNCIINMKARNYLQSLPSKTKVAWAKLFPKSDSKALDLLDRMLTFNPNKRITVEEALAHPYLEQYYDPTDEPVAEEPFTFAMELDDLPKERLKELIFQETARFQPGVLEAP
T3 sequence (P28482 whole entry, looked up): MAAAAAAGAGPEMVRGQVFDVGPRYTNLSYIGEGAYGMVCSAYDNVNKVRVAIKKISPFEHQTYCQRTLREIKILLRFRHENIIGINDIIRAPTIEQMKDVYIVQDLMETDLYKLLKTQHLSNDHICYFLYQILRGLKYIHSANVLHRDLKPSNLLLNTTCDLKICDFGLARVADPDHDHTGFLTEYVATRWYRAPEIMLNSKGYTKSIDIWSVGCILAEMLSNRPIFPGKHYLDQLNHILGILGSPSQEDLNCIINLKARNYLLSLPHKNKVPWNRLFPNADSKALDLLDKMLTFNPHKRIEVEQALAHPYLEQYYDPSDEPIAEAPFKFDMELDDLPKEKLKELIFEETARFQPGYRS

Question: How did the fold change (FC) [1] turn out when `COc1cccc(Nc2cc(N3CCN(C(=O)Nc4ccc(C(F)(F)F)cc4)CC3)ncn2)c1` was run?
Answer: 4.2

Question: What about the fold change (FC) [2] of the same compound?
Answer: 5.6

Question: What about the “fold change (FC)” value (MDA-MB-231 [3]) of the same compound?
Answer: 0.31

Question: What about the “fold change (FC)” value (MDA-MB-231 [4]) of the same compound?
Answer: 4.02

Question: What about the fold change (FC) [5] of the same compound?
Answer: 0.08

Question: And the fold change (FC) [6]?
Answer: 0.26

Question: And the fold change (FC) [7]?
Answer: 0.21

Question: And the fold change (FC) [8]?
Answer: 3.67

Question: What about the “fold change (FC)” value (MDA-MB-231 [9]) of the same compound?
Answer: 0.82

Question: What about the “fold change (FC)” value (MDA-MB-231 [10]) of the same compound?
Answer: 1.23

Question: And the fold change (FC) [11]?
Answer: 0.95

Question: And the fold change (FC) [12]?
Answer: 0.95

Question: And the fold change (FC) [13]?
Answer: 1.12

Question: And the fold change (FC) [14]?
Answer: 1.05

Question: And the fold change (FC) [15]?
Answer: 1.05

Question: And the fold change (FC) [16]?
Answer: 2.38

Question: And the “fold change (FC)” value (MDA-MB-231 [17])?
Answer: 2.32
